# Laboratory results published in ChEMBL document CHEMBL3259628, “Discovery of novel 2-((pyridin-3-yloxy)methyl)piperazines as α7 nicotinic acetylcholine receptor modulators for the treatment of inflammatory disorders” (J Med Chem, 2014).
# Activity calls are given as the source filed them. The rule behind the calls is not given here.
# How the values were obtained:
# [1] = Oral bioavailability in mouse at 5 mg/kg; assay type: ADME, organism-based; conditions: in vivo
# [2] = molecular target: Neuronal acetylcholine receptor subunit alpha-7 (Rattus norvegicus, UniProt Q05941); experiment: Inhibition of biotinylated alpha-bungarotoxin binding to alpha7 nAChR in rat PC12 cells by FACS analysis; assay type: cell-based, PC-12
# Chain of Neuronal acetylcholine receptor subunit alpha-7 (Q05941 whole entry): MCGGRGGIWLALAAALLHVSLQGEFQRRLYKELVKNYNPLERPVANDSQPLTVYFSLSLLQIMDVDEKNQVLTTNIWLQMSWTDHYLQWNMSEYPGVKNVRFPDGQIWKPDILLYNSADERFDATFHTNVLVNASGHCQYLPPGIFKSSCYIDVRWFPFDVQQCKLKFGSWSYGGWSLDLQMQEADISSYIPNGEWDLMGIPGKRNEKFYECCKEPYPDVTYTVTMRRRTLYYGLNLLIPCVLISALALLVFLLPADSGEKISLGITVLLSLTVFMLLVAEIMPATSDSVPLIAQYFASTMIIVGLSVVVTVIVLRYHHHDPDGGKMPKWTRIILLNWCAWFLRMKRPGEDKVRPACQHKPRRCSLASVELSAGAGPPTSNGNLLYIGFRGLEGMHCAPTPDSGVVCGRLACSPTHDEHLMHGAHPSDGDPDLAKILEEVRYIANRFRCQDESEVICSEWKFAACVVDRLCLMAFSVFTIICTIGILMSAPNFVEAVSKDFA
# How it was run: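 Rat PC12 cells in binding buffer (PBS, 1.0% FBS, 0.02% sodium azide), 0.1% DMSO; biotinylated α-bungarotoxin 10 nM final, 1 h at room temperature; nonspecific binding defined with 1.5 μM unlabeled toxin. After washing, phycoerythrin-streptavidin 1.0 μg/mL final, 15 min in the dark; read by FACS. Screened at 10 and 1 μM, then eight-point 3-fold dilution IC50; mean of two or more experiments.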
# Mus musculus [3] = experiment: (§1) Antiinflammatory activity against ovalbumin-induced allergic lung inflammation BALB/c mouse model assessed as reduction in neutrophils in brochoalveolar lavage fluid at 30 mg/kg, po bid administered on day 29 to 31 post ovalbumin challenge measured 8 hrs post last challenge relative to vehicle-treated control; assay type: functional, organism-based; set-up: dose 30 mg/kg; conditions: Bronchoalveolar lavage
# How it was run: (§2)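 Balb/c mice sensitized with ovalbumin by IP injection on days 1 and 14, then challenged intranasally with 100 μg ovalbumin on days 29, 30 and 31. Compound in saline given orally starting 30 min before each challenge; groups of six mice. Sham groups were saline-sensitized and allergen-challenged. BAL taken 8 h after the last challenge, with differential cell counts on slides.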
# Cytochrome P450 2D6 = Cytochrome P450 2D6 (Homo sapiens, UniProt P10635); experiment: Inhibition of CYP2D6 (unknown origin); assay type: ADME
# Chain of Cytochrome P450 2D6 (P10635 whole entry, canonical isoform): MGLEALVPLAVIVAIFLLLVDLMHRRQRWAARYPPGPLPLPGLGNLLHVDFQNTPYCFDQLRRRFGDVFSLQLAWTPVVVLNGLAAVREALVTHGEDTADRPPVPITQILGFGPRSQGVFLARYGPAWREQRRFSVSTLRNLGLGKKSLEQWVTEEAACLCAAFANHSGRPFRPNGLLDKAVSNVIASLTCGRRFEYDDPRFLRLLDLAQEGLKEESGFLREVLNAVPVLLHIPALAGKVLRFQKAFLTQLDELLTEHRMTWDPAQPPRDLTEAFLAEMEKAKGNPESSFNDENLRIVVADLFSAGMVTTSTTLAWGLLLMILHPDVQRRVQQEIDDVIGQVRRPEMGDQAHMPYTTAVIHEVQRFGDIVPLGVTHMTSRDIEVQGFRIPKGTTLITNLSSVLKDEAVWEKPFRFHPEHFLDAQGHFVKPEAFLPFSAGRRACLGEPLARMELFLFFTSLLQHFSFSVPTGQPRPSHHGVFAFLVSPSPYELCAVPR
# How it was run: (§3)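 Each of five Cyp isoforms assayed with single probe substrates rather than a substrate cocktail. Run in duplicate at Cerep. IC50 lines come from a 5-concentration titration curve.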
# Mus musculus [4] = experiment: as §1, with “total blood cells” for “neutrophils”; assay type: functional, organism-based; set-up: dose 30 mg/kg; how it was run: as §2
# [5] = Clearance in rat at 1 mg/kg, iv; assay type: ADME, organism-based; set-up: dose 1 mg/kg, route intravenous; conditions: in vivo
# Mus musculus [6] = experiment: as §1, with “total blood cells” for “neutrophils”, “1” for “30”; assay type: functional; how it was run: as §2
# Mus musculus [7] = experiment: as §1, with “5” for “30”; assay type: functional; conditions: Bronchoalveolar lavage; how it was run: as §2
# Cytochrome P450 1A2 = Cytochrome P450 1A2 (Homo sapiens, UniProt P05177); experiment: Inhibition of CYP1A2 (unknown origin); assay type: ADME; how it was run: as §3
# Chain of Cytochrome P450 1A2 (P05177 whole entry): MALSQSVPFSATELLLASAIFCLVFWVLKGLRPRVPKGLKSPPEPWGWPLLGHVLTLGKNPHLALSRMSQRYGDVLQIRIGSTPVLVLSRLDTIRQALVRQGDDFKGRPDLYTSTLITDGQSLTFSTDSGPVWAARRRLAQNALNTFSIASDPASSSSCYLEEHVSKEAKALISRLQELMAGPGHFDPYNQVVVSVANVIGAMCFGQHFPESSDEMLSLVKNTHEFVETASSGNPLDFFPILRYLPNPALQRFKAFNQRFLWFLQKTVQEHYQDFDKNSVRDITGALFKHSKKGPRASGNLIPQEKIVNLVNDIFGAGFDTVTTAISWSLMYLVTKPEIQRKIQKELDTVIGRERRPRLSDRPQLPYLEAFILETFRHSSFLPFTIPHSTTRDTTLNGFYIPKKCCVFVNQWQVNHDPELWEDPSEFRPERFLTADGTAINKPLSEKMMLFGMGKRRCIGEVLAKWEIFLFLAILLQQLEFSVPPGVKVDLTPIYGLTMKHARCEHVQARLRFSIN
# [8] = Clearance in mouse at 1 mg/kg, iv; assay type: ADME, organism-based; set-up: dose 1 mg/kg, route intravenous; conditions: in vivo
# Mus musculus [9] = experiment: as §1, with “1” for “30”; assay type: functional; conditions: Bronchoalveolar lavage; how it was run: as §2
# Mus musculus [10] = experiment: as §1, with “0.2” for “30”; assay type: functional, organism-based; set-up: dose 0.2 mg/kg; conditions: Bronchoalveolar lavage; how it was run: as §2
# [11] = Oral bioavailability in rat at 15 mg/kg; assay type: ADME, organism-based; conditions: in vivo
# [12] = Cmax in mouse at 5 mg/kg, po; assay type: ADME, organism-based; set-up: dose 5 mg/kg, route oral; conditions: in vivo
# Mus musculus [13] = experiment: as §1, with “eosinophils” for “neutrophils”, “0.2” for “30”; assay type: functional, organism-based; set-up: dose 0.2 mg/kg; how it was run: as §2
# [14] = molecular target: Voltage-gated inwardly rectifying potassium channel KCNH2 (Homo sapiens, UniProt Q12809); experiment: Inhibition of human ERG by whole-cell voltage clamp assay
# Chain of Voltage-gated inwardly rectifying potassium channel KCNH2 (Q12809 whole entry): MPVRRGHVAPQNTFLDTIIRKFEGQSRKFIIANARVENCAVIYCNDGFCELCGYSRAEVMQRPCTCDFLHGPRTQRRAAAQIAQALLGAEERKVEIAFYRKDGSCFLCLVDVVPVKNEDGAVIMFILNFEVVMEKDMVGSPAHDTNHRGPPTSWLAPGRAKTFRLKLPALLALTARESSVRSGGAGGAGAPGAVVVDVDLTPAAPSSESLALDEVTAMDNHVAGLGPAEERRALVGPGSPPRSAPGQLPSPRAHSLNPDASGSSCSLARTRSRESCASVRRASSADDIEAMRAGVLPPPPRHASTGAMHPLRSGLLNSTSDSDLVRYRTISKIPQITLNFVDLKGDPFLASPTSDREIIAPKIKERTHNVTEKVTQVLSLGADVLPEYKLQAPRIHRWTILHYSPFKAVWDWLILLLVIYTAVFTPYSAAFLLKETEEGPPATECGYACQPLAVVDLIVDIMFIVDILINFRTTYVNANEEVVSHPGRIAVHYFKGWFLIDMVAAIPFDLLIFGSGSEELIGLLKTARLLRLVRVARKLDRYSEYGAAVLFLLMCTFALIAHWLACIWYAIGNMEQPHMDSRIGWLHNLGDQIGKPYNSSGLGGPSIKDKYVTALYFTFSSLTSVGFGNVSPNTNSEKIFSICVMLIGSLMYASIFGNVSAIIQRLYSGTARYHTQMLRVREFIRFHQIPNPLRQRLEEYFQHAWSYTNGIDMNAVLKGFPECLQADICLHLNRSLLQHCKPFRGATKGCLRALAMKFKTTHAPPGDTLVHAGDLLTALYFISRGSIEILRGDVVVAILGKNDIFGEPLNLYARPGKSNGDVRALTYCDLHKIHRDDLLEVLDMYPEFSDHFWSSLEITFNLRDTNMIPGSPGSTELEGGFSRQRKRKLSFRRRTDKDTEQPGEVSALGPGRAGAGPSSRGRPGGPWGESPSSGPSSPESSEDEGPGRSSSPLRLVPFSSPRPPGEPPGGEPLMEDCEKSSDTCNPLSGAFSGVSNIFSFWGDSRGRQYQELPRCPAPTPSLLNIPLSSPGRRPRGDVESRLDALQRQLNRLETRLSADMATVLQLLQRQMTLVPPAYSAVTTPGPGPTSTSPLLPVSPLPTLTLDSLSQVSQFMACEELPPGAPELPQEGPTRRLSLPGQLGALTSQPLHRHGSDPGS
# Cytochrome P450 3A4 = Cytochrome P450 3A4 (Homo sapiens, UniProt P08684); experiment: Inhibition of CYP3A4 (unknown origin); assay type: ADME; how it was run: as §3
# Chain of Cytochrome P450 3A4 (P08684 whole entry): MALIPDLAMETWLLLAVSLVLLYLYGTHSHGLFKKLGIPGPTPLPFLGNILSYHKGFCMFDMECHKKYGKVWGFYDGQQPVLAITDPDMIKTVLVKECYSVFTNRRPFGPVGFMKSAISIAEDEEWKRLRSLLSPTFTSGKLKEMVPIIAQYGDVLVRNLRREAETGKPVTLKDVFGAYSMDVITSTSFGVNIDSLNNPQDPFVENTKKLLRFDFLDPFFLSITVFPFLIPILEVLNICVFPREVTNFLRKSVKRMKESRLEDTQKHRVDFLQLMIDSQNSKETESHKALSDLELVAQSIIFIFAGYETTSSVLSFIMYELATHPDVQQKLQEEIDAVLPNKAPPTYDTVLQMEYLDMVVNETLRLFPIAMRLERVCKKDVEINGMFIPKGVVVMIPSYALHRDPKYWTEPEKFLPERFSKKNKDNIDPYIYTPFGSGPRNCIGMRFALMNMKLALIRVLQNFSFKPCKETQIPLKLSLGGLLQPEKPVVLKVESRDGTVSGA
# Mus musculus [15] = experiment: as §1, with “total blood cells” for “neutrophils”, “5” for “30”; assay type: functional; how it was run: as §2
# Cytochrome P450 2C9 = Cytochrome P450 2C9 (Homo sapiens, UniProt P11712); experiment: Inhibition of CYP2C9 (unknown origin); assay type: ADME; how it was run: as §3
# Chain of Cytochrome P450 2C9 (P11712 whole entry): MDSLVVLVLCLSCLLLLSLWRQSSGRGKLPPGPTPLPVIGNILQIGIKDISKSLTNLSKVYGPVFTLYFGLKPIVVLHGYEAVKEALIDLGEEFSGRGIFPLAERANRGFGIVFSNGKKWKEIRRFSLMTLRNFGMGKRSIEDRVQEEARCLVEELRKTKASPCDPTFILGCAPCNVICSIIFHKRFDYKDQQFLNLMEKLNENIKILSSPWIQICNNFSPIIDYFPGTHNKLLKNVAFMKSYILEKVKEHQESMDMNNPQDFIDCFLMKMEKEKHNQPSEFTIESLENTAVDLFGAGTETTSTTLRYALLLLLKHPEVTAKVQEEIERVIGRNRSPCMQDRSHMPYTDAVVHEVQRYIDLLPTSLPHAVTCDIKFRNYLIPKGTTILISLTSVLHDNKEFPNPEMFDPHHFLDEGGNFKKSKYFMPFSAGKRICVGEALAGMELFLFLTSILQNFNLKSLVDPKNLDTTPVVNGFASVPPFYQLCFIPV
# [16] = Half life in rat at 15 mg/kg, po; assay type: ADME, organism-based; set-up: dose 15 mg/kg, route oral; conditions: in vivo
# [17] = Cmax in rat at 15 mg/kg, po; assay type: ADME, organism-based; set-up: dose 15 mg/kg, route oral; conditions: in vivo
# Rattus norvegicus = species on record: Rattus norvegicus; experiment: Inhibition of rat sodium channel site 2 at 10 uM
# How it was run: (§4)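 Receptor, ion channel and transporter binding panel run at Cerep in duplicate. Percent inhibition measured at 10 μM compound.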
# Mus musculus [18] = experiment: as §1, with “eosinophils” for “neutrophils”, “1” for “30”; assay type: functional; how it was run: as §2
# [19] = molecular target: Neuronal acetylcholine receptor; alpha4/beta2 (Homo sapiens, UniProt P17787+P43681); experiment: Inhibition of human alpha4beta2 nAChR at 10 uM by binding assay
# Cytochrome P450 2C19 = Cytochrome P450 2C19 (Homo sapiens, UniProt P33261); experiment: Inhibition of CYP2C19 (unknown origin); assay type: ADME; how it was run: as §3
# Chain of Cytochrome P450 2C19 (P33261 whole entry): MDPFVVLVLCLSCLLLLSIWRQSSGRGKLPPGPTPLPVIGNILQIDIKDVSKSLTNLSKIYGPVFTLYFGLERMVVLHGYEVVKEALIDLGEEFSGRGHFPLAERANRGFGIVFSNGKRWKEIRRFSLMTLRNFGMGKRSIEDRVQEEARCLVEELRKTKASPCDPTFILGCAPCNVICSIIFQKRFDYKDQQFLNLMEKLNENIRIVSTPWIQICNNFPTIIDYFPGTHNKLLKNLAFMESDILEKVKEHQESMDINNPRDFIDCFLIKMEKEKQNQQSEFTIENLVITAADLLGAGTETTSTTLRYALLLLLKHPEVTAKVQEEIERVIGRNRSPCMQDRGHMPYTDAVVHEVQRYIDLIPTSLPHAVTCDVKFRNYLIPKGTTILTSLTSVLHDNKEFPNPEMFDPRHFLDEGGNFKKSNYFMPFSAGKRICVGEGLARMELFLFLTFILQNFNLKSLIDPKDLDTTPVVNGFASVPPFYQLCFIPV
# Mus musculus [20] = experiment: as §1, with “total blood cells” for “neutrophils”, “0.2” for “30”; assay type: functional, organism-based; set-up: dose 0.2 mg/kg; how it was run: as §2
# [21] = Ratio of drug uptake in brain to plasma in iv dosed mouse measured after 5 to 30 mins; assay type: ADME, organism-based; conditions: brain and plasma, read-out: BPR
# Mus musculus [22] = experiment: as §1, with “eosinophils” for “neutrophils”; assay type: functional, organism-based; set-up: dose 30 mg/kg; how it was run: as §2
# [23] = Half life in rat at 1 mg/kg, iv; assay type: ADME, organism-based; set-up: dose 1 mg/kg, route intravenous; conditions: in vivo
# [24] = Half life in mouse at 1 mg/kg, iv; assay type: ADME, organism-based; set-up: dose 1 mg/kg, route intravenous; conditions: in vivo
# [25] = molecular target: Histamine H3 receptor (Homo sapiens) (UniProt Q9Y5N1); experiment: Inhibition of human histamine H3 receptor at 10 uM; how it was run: as §4
# Chain of Histamine H3 receptor (Homo sapiens) (Q9Y5N1 whole entry): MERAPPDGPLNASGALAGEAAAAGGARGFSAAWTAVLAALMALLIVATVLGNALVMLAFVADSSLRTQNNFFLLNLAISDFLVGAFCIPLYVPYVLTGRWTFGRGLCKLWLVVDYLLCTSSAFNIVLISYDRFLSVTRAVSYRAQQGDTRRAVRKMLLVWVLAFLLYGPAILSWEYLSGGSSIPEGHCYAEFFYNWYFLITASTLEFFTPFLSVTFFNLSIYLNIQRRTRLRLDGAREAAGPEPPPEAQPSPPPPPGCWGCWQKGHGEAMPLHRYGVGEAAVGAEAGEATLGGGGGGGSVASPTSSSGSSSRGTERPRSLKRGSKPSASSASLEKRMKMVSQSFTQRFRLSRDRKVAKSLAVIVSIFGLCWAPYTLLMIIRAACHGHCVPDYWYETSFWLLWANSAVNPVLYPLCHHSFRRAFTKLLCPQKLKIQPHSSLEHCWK
# [26] = Half life in mouse at 5 mg/kg, po; assay type: ADME, organism-based; set-up: dose 5 mg/kg, route oral; conditions: in vivo
# Mus musculus [27] = experiment: as §1, with “eosinophils” for “neutrophils”, “5” for “30”; assay type: functional; how it was run: as §2
structure (smiles),measurement,setting,value
COc1ccc(NC(=O)N2CCNC[C@@H]2COc2cccnc2)cc1.Cl,bioavailability,[1],76%
same,IC50,[2],0.019 µM
same,inhibition,Mus musculus [3],inactive
same,IC50,Cytochrome P450 2D6,> 100 µM
same,inhibition,Mus musculus [4],inactive
same,clearance,[5],86 mL/min/kg
same,inhibition in vivo at 1 mg/kg,Mus musculus [6],53%
same,inhibition in vivo at 5 mg/kg,Mus musculus [7],70%
same,IC50,Cytochrome P450 1A2,> 100 µM
same,clearance,[8],103 mL/min/kg
same,inhibition in vivo at 1 mg/kg,Mus musculus [9],61%
same,inhibition,Mus musculus [10],inactive
same,bioavailability,[11],89%
same,Cmax,[12],950 nM
same,inhibition,Mus musculus [13],inactive
same,IC50,[14],31 µM
same,IC50,Cytochrome P450 3A4,> 100 µM
same,inhibition in vivo at 5 mg/kg,Mus musculus [15],63%
same,IC50,Cytochrome P450 2C9,> 100 µM
same,half-life,[16],2.35 h
same,Cmax,[17],751 ng/mL
same,inhibition,Rattus norvegicus,48%
same,inhibition in vivo at 1 mg/kg,Mus musculus [18],48%
same,inhibition,[19],10%
same,IC50,Cytochrome P450 2C19,> 100 µM
same,inhibition,Mus musculus [20],inactive
same,Kp,[21],≤ 0.06
same,inhibition,Mus musculus [22],inactive
same,half-life,[23],1.22 h
same,half-life,[24],0.65 h
same,inhibition,[25],86%
same,half-life,[26],1.73 h
same,inhibition in vivo at 5 mg/kg,Mus musculus [27],74%
